In ChEMBL document CHEMBL1250501, “Anti-tubercular agents. Part 5: synthesis and biological evaluation of benzothiadiazine 1,1-dioxide based congeners” (Eur J Med Chem, 2010):
Values after ≈ are worked out from the molar mass of the structure shown. Active and inactive are the calls of the source. No cut-off for these calls is given here.

Assays:
Format in all cases: functional
Klebsiella pneumoniae [1] = test: Antibacterial activity against Klebsiella pneumoniae at 100 ug/ml after 18 hrs by cup plate method
How it was run: (§1)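 Agar well diffusion on Mueller-Hinton agar. Inoculum was adjusted to a 0.5 McFarland standard (about […] × 10⁸ CFU/mL) and swabbed over the plate three times, rotating about 60° each time, then the rim was swabbed. Compounds in DMSO went into duplicate 6 mm wells. Plates were incubated at 37 °C for 18 h and inhibition zone diameter read to the nearest mm. DMSO negative control; streptomycin and ciprofloxacin positive controls.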

Staphylococcus aureus [2] = test: Antibacterial activity against Staphylococcus aureus at 50 ug/ml after 18 hrs by cup plate method; conditions: for zone of inhibition at 50 µg/mL: read-out: DIZ; how it was run: as §1
Bacillus subtilis [3] = test: Antibacterial activity against Bacillus subtilis at 50 ug/ml after 18 hrs by cup plate method; conditions: for zone of inhibition at 50 µg/mL: read-out: DIZ; how it was run: as §1
[4] = system: Staphylococcus epidermidis; test: Antibacterial activity against Staphylococcus epidermidis at 50 ug/ml after 18 hrs by cup plate method; conditions: for zone of inhibition at 50 µg/mL: read-out: DIZ; how it was run: as §1
Candida albicans [5] = test: Antifungal activity against Candida albicans MTCC 227 at 50 ug/ml after 48 hrs by cup plate method
How it was run: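 Agar well (cup plate) diffusion on potato dextrose agar 39 g/L. Compounds dissolved in DMSO and loaded into 6 mm wells. Incubated at 28 ± 2 °C for 48 h. Inhibition zone diameter measured to the nearest millimetre, three replicates per treatment. DMSO solvent as negative control, amphotericin B as positive control.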

Candida albicans [6] = test: Antifungal activity against Candida albicans MTCC 227 at 100 ug/ml after 48 hrs by cup plate method; conditions: MTCC 227, 48 h, read-out: IZ
How it was run: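 Agar well (cup plate) diffusion on potato dextrose agar 39 g/L, with compounds dissolved in DMSO. Plates were incubated at 28 ± 2 °C for 48 h and inhibition zones measured to the nearest mm. Three replicates per treatment. Amphotericin B positive control; solvent control included.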

Pseudomonas aeruginosa [7] = test: Antibacterial activity against Pseudomonas aeruginosa at 100 ug/ml after 18 hrs by cup plate method; how it was run: as §1
Staphylococcus aureus [8] = test: Antibacterial activity against Staphylococcus aureus at 100 ug/ml after 18 hrs by cup plate method; conditions: for zone of inhibition at 100 µg/mL: read-out: DIZ; how it was run: as §1
Klebsiella pneumoniae [9] = test: Antibacterial activity against Klebsiella pneumoniae at 50 ug/ml after 18 hrs by cup plate method; conditions: for zone of inhibition at 50 µg/mL: read-out: DIZ; how it was run: as §1
Bacillus subtilis [10] = test: Antibacterial activity against Bacillus subtilis at 100 ug/ml after 18 hrs by cup plate method; how it was run: as §1
Escherichia coli [11] = test: Antibacterial activity against Escherichia coli at 50 ug/ml after 18 hrs by cup plate method; conditions: for zone of inhibition at 50 µg/mL: read-out: DIZ; how it was run: as §1
[12] = system: Mycobacterium tuberculosis; test: Antimycobacterial activity against Mycobacterium tuberculosis H37Rv after 3 to 4 weeks by broth microdilution assay
How it was run: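 MIC by broth microdilution on compounds active in a single-concentration primary screen. Plates incubated 3–4 weeks at 37 °C in a CO₂ incubator. Wells read visually for absence of growth turbidity.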

Pseudomonas aeruginosa [13] = test: Antibacterial activity against Pseudomonas aeruginosa at 50 ug/ml after 18 hrs by cup plate method; conditions: for zone of inhibition at 50 µg/mL: read-out: DIZ; how it was run: as §1
[14] = system: Staphylococcus epidermidis; test: Antibacterial activity against Staphylococcus epidermidis at 100 ug/ml after 18 hrs by cup plate method; how it was run: as §1
Escherichia coli [15] = test: Antibacterial activity against Escherichia coli at 100 ug/ml after 18 hrs by cup plate method; how it was run: as §1
Klebsiella pneumoniae [16] = test: Antibacterial activity against Klebsiella pneumoniae at 25 ug/ml after 18 hrs by cup plate method; conditions: read-out: DIZ; how it was run: as §1
Pseudomonas aeruginosa [17] = test: Antibacterial activity against Pseudomonas aeruginosa at 25 ug/ml after 18 hrs by cup plate method; conditions: read-out: DIZ; how it was run: as §1

Compound	diameter of the inhibition zone (DIZ) (Klebsiella pneumoniae [1])	zone of inhibition at 50 µg/mL (Staphylococcus aureus [2]) [mm]	diameter of the inhibition zone (DIZ) (Bacillus subtilis [3])	zone of inhibition at 50 µg/mL [4] [mm]	inhibition zone (IZ) (Candida albicans [5])	zone of inhibition at 100 µg/mL (Candida albicans [6]) [mm]	diameter of the inhibition zone (DIZ) (Pseudomonas aeruginosa [7])	zone of inhibition at 100 µg/mL (Staphylococcus aureus [8]) [mm]	diameter of the inhibition zone (DIZ) (Klebsiella pneumoniae [9])	diameter of the inhibition zone (DIZ) (Bacillus subtilis [10])	zone of inhibition at 50 µg/mL (Escherichia coli [11]) [mm]	MIC [12] [µg/mL]	zone of inhibition at 50 µg/mL (Pseudomonas aeruginosa [13]) [mm]	diameter of the inhibition zone (DIZ) [14]	diameter of the inhibition zone (DIZ) (Escherichia coli [15])	zone of inhibition at 50 µg/mL (Bacillus subtilis [3]) [mm]	zone of inhibition at 50 µg/mL (Klebsiella pneumoniae [9]) [mm]	further results
CN1C(N2CCN(C(=O)c3ccc([N+](=O)[O-])o3)CC2)=NS(=O)(=O)c2ccccc21	inactive	17	inactive	10	inactive	12	inactive	18	inactive	inactive	9	16 (≈ 38.1 µM)	10	inactive	inactive			
CN[C@@H]1[C@H](O[C@H]2[C@H](O[C@H]3[C@H](O)[C@@H](O)[C@H](N=C(N)N)[C@@H](O)[C@@H]3N=C(N)N)O[C@@H](C)[C@]2(O)C=O)O[C@@H](CO)[C@H](O)[C@H]1O [STREPTOMYCIN]		22		18	inactive						21		29			17	22	
O=C(O)c1cn(C2CC2)c2cc(N3CCNCC3)c(F)cc2c1=O [CIPROFLOXACIN]		26		34	inactive						38		30			32	20	zone of inhibition at 25 µg/mL (Klebsiella pneumoniae [16]): 21 mm; zone of inhibition at 25 µg/mL (Pseudomonas aeruginosa [17]): 40 mm
O=[N+]([O-])c1ccc(CN2CCN(C3=NS(=O)(=O)c4ccccc4N3c3ccccc3)CC2)o1		14	inactive	15	inactive	11		15	inactive		14	2 (≈ 4.28 µM)	10					zone of inhibition at 100 µg/mL (Klebsiella pneumoniae [1]; read-out: DIZ): 15 mm; zone of inhibition at 100 µg/mL (Pseudomonas aeruginosa [7]; read-out: DIZ): 15 mm; zone of inhibition at 100 µg/mL (Bacillus subtilis [10]; read-out: DIZ): 19 mm; zone of inhibition at 100 µg/mL ([14]; read-out: DIZ): 20 mm; zone of inhibition at 100 µg/mL (Escherichia coli [15]; read-out: DIZ): 20 mm
CCN1C(N2CCN(C(=O)c3ccc([N+](=O)[O-])o3)CC2)=NS(=O)(=O)c2ccccc21	inactive		inactive		inactive	10	inactive		inactive	inactive		> 16		inactive	inactive			diameter of the inhibition zone (DIZ) (Staphylococcus aureus [2]): inactive; diameter of the inhibition zone (DIZ) [4]: inactive; diameter of the inhibition zone (DIZ) (Staphylococcus aureus [8]): inactive; diameter of the inhibition zone (DIZ) (Escherichia coli [11]): inactive; diameter of the inhibition zone (DIZ) (Pseudomonas aeruginosa [13]): inactive
